How the values were obtained:
Assay type in all cases: functional
Oryctolagus cuniculus [1] = species: Oryctolagus cuniculus; assay: Compound was evaluated for the ability to lower total serum cholesterol levels in 5 Watanabe heritable hyperlipidemic (WHHL) rabbits on day 28.
Procedure, shortened: (§1)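 Modified WHHL rabbits (British half-lop × WHHL cross, homozygous LDL-receptor deficient), age 14 ± 1 weeks, fed 100 g/day rabbit chow repelleted with compound at 1% (wt/wt), content checked by HPLC; controls got plain chow (n = 10). Total serum cholesterol measured enzymatically on days 0, 28, 56 and 84; group mean ± SEM (mg/dL).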

Oryctolagus cuniculus [2] = species: Oryctolagus cuniculus; assay: Compound concentration in low-density lipoprotein (LDL).
Procedure, shortened: (§2)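 Day-84 plasma (EDTA) from rabbits fed 1% drug in chow. LDL isolated by sequential ultracentrifugation at d = 1.019–1.063 g/mL, brought back to the original serum volume, and drug measured by HPLC. Molecules per particle calculated from LDL protein, taking apoB (mw 500 000) as one copy per particle. Mean ± SEM.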

Oryctolagus cuniculus [3] = species: Oryctolagus cuniculus; assay: Compound concentration in serum.
Procedure, shortened: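 Rabbits fed 1% (wt/wt) drug in chow (100 g/day) for 84 days. Serum taken at sacrifice on day 84 and extracted with ether/ethanol; extract dried under N2, redissolved, and run on reverse-phase C18 HPLC in acetonitrile/water (85/15) at 1.5 mL/min with detection at 240 nm. Results given as μg/mL, mean ± SEM.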

Oryctolagus cuniculus [4] = species: Oryctolagus cuniculus; assay: Compound was evaluated for the ability to lower total serum cholesterol levels in 5 Watanabe heritable hyperlipidemic (WHHL) rabbits on day 56.; procedure, shortened: as §1
Oryctolagus cuniculus [5] = species: Oryctolagus cuniculus; assay: Prevention of Cu2+-induced lipid peroxidation of LDL.
Procedure, shortened: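 LDL (d 1.019–1.063 g/mL) isolated from each drug-fed rabbit at day 84 and dialyzed against PBS. Incubated with 5 μM CuSO4 (final) at 37 °C for 3 h; reaction stopped with EDTA. 50 μg LDL treated with TCA and 0.67% TBA at 90 °C for 30 min. TBARS read at 532 nm against an MDA standard curve (0–5 nmol).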

Oryctolagus cuniculus [6] = species: Oryctolagus cuniculus; assay: Compound was evaluated for the ability to lower total serum cholesterol levels in 5 Watanabe heritable hyperlipidemic (WHHL) rabbits on day 84.; procedure, shortened: as §1
Oryctolagus cuniculus [7] = species: Oryctolagus cuniculus; assay: % atherosclerotic lesions in WHHL rabbits.
Procedure, shortened: (§3)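 WHHL rabbits (homozygous LDL-receptor deficient, British half-lop cross, 14 ± 1 weeks) fed 100 g/day chow containing 1% (wt/wt) drug for 84 days, then killed by iv pentobarbital. Aortas stained with Sudan IV; sudanophilic area in thoracic aorta quantified by digital image analysis from staining density. Values are percent lesion area per group.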

Oryctolagus cuniculus [8] = species: Oryctolagus cuniculus; assay: Compound was evaluated for the ability to lower total serum cholesterol levels in 5 Watanabe heritable hyperlipidemic (WHHL) rabbits on day 0.; procedure, shortened: as §1
[9] = Molar content of compound in low-density lipoprotein (LDL) was obtained from the ratio of molecules to that of LDL particles.; procedure, shortened: as §2
Oryctolagus cuniculus [10] = species: Oryctolagus cuniculus; assay: Percent atherosclerotic lesions in WHHL rabbits.; procedure, shortened: as §3
Oryctolagus cuniculus [11] = species: Oryctolagus cuniculus; assay: Compound was evaluated for the ability to lower total serum cholesterol levels in 4 Watanabe heritable hyperlipidemic (WHHL) rabbits on day 84.; procedure, shortened: as §1
Oryctolagus cuniculus [12] = species: Oryctolagus cuniculus; assay: Compound was evaluated for the ability to lower total serum cholesterol levels in 4 Watanabe heritable hyperlipidemic (WHHL) rabbits on day 0.; procedure, shortened: as §1
Oryctolagus cuniculus [13] = species: Oryctolagus cuniculus; assay: Compound was evaluated for the ability to lower total serum cholesterol levels in 4 Watanabe heritable hyperlipidemic (WHHL) rabbits on day 28.; procedure, shortened: as §1
Oryctolagus cuniculus [14] = species: Oryctolagus cuniculus; assay: Compound was evaluated for the ability to lower total serum cholesterol levels in 4 Watanabe heritable hyperlipidemic (WHHL) rabbits on day 56.; procedure, shortened: as §1

SMILES | Cholesterol Concentration (Oryctolagus cuniculus [1]) | Drug Conc (LDL) (Oryctolagus cuniculus [2]) | Drug Conc (serum) (Oryctolagus cuniculus [3]) | Cholesterol Concentration (Oryctolagus cuniculus [4]) | Lipid peroxidation (nM MDA (mg LDL)-1) (Oryctolagus cuniculus [5]) | Cholesterol Concentration (Oryctolagus cuniculus [6]) | Lesion (Oryctolagus cuniculus [7]) | Cholesterol Concentration (Oryctolagus cuniculus [8]) | Molar content (Molecules (LDL particle)-1) [9] | Lesion (Oryctolagus cuniculus [10]) | Cholesterol Concentration (Oryctolagus cuniculus [11]) | Cholesterol Concentration (Oryctolagus cuniculus [12]) | Cholesterol Concentration (Oryctolagus cuniculus [13]) | Cholesterol Concentration (Oryctolagus cuniculus [14])
CCCCC(C)(Sc1cc(C)c(O)c(C(C)(C)C)c1)Sc1cc(C)c(O)c(C(C)(C)C)c1 | 1042 mg/dL | 3 µg/mL | 6.4 µg/mL | 1079 mg/dL | 33 | 1095 mg/dL | 81% | 1005 mg/dL | 0.7 | – | – | – | – | –
CC(C)(Sc1cc(C(C)(C)C)c(O)c(C(C)(C)C)c1)Sc1cc(C(C)(C)C)c(O)c(C(C)(C)C)c1 [PROBUCOL] | – | 41 µg/mL | 56 µg/mL | – | 25 | – | – | – | 11.3 | 47% | 698 mg/dL | 658 mg/dL | 728 mg/dL | 731 mg/dL
CCCC(C)(Sc1cc(C(C)(C)C)c(O)c(C(C)(C)C)c1)Sc1cc(C(C)(C)C)c(O)c(C(C)(C)C)c1 | – | 23 µg/mL | 42 µg/mL | – | 30 | – | 53% | – | 6.2 | – | 782 mg/dL | 685 mg/dL | 885 mg/dL | 796 mg/dL
CC(C)(C)c1cc(SCSc2cc(C(C)(C)C)c(O)c(C(C)(C)C)c2)cc(C(C)(C)C)c1O | 905 mg/dL | 65 µg/mL | 135 µg/mL | 766 mg/dL | 16 | 734 mg/dL | 39% | 890 mg/dL | 20.3 | – | – | – | – | –

From ChEMBL document CHEMBL1125734, “Antioxidant activity of probucol and its analogues in hypercholesterolemic Watanabe rabbits” (1991)
